Laboratory results from ChEMBL document CHEMBL3120154, “2-[N-Alkyl(R-phenyl)-aminomethyl]-3-phenyl-7-trifluoromethylquinoxalines as anticancer agents inhibitors of folate enzymes” (Eur J Med Chem, 2014).

Assays:
Assay type in all cases: functional
LOX IMVI [1] = assay: Cytotoxicity against human LOXIMVI cells at 10^-6 M after 48 hrs by SRB assay; details: read-out: GI
Outline: (§1)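 Run in the NCI 60-cell-line screen after a three-line prescreen. Cells got a 48 h drug exposure; viability/growth was estimated with the sulforhodamine B protein assay. Growth inhibition (I%) was recorded at 100, 10, 1, 0.1 and 0.01 micromolar. Percent growth is relative to untreated control cells, and negative values indicate cell kill.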

A498 = assay: Cytotoxicity against human A498 cells at 10^-6 M after 48 hrs by SRB assay; details: A498, 48 h, read-out: GI
Outline: (§2)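 Run by NCI on its 60-line human tumor cell panel, after a three-cell-line prescreen. Cells were exposed to drug for 48 h over a 5-log range: 100, 10, 1, 0.1 and 0.01 micromolar. Growth was estimated by sulforhodamine B (SRB) protein staining. Percent growth inhibition (I%) was recorded at each concentration relative to untreated control cells.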

MCF7 = assay: Cytotoxicity against human MCF7 cells at 10^-6 M after 48 hrs by SRB assay; details: MCF7, 48 h, read-out: GI; outline: as §1
PC-3 [2] = assay: Cytotoxicity against human PC3 cells at 10^-5 M after 48 hrs by SRB assay; details: PC-3, 48 h, read-out: GI
Outline: (§3)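 Second-stage screen in the 60-cell-line human tumor panel at NCI, over a 5-log range (100, 10, 1, 0.1, 0.01 micromolar). Cells were exposed to drug for 48 h and growth was estimated with a sulforhodamine B protein stain. The value is percent growth inhibition at each concentration.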

PC-3 [3] = assay: Cytotoxicity against human PC3 cells at 10^-6 M after 48 hrs by SRB assay; details: PC-3, 48 h, read-out: GI; outline: as §3
SW-620 [4] = assay: Cytotoxicity against human SW620 cells at 10^-5 M after 48 hrs by SRB assay; details: SW-620, 48 h, read-out: GI
SF-268 = assay: Cytotoxicity against human SF268 cells at 10^-5 M after 48 hrs by SRB assay; details: SF-268, 48 h, read-out: GI; outline: as §3
NCI-H226 = assay: Cytotoxicity against human NCI-H226 cells at 10^-5 M after 48 hrs by SRB assay; details: NCI-H226, 48 h, read-out: GI; outline: as §1
BT-549 = assay: Cytotoxicity against human BT549 cells at 10^-6 M after 48 hrs by SRB assay; details: BT-549, 48 h, read-out: GI; outline: as §2
HL-60(TB) = assay: Cytotoxicity against human HL-60(TB) cells at 10^-6 M after 48 hrs by SRB assay; details: HL-60, 48 h, read-out: GI
Outline: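 NCI 60-human-tumour-cell-line screen run over a 5-log dose range (100, 10, 1, 0.1 and 0.01 µM). Cells were exposed to drug for 48 h. Growth was estimated by sulforhodamine B protein staining. Values are percent growth inhibition at each concentration, relative to untreated control cells.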

T47D [5] = assay: Cytotoxicity against human T47D cells at 10^-6 M after 48 hrs by SRB assay; details: read-out: GI
M14 = assay: Cytotoxicity against human M14 cells at 10^-6 M after 48 hrs by SRB assay; details: M14, 48 h, read-out: GI; outline: as §1
SW-620 [6] = assay: Cytotoxicity against human SW620 cells at 10^-6 M after 48 hrs by SRB assay; details: SW-620, 48 h, read-out: GI
SK-OV-3 = assay: Cytotoxicity against human SKOV3 cells at 10^-5 M after 48 hrs by SRB assay; details: SK-OV-3, 48 h, read-out: GI; outline: as §3
MOLT-4 = assay: Cytotoxicity against human MOLT4 cells at 10^-6 M after 48 hrs by SRB assay; details: MOLT-4, 48 h, read-out: GI; outline: as §1
UACC-62 [7] = assay: Cytotoxicity against human UACC62 cells at 10^-5 M after 48 hrs by SRB assay; details: UACC-62, 48 h, read-out: GI
NCI/ADR-RES = assay: Cytotoxicity against human NCI/ADR-RES cells at 10^-6 M after 48 hrs by SRB assay; details: read-out: GI; outline: as §1
[8] = Cytotoxicity against human Hs578T cells at 10^-6 M after 48 hrs by SRB assay; details: Hs-578T, read-out: GI; outline: as §2
RPMI-8226 = assay: Cytotoxicity against human RPMI8226 cells at 10^-6 M after 48 hrs by SRB assay; details: RPMI-8226, 48 h, read-out: GI; outline: as §3
MDA-MB-435 = assay: Cytotoxicity against human MDA-MB-435 cells at 10^-5 M after 48 hrs by SRB assay; details: MDA-MB-435, 48 h, read-out: GI; outline: as §1
TK-10 = assay: Cytotoxicity against human TK10 cells at 10^-6 M after 48 hrs by SRB assay; details: TK-10, 48 h, read-out: GI
OVCAR-3 = assay: Cytotoxicity against human OVCAR3 cells at 10^-5 M after 48 hrs by SRB assay; details: OVCAR-3, 48 h, read-out: GI; outline: as §1
MDA-MB-231 = assay: Cytotoxicity against human MDA-MB-231 cells at 10^-6 M after 48 hrs by SRB assay; details: MDA-MB-231, 48 h, read-out: GI; outline: as §1
IGROV-1 = assay: Cytotoxicity against human IGROV1 cells at 10^-6 M after 48 hrs by SRB assay; details: IGROV-1, 48 h, read-out: GI; outline: as §1
HOP-92 = assay: Cytotoxicity against human HOP92 cells at 10^-6 M after 48 hrs by SRB assay; details: HOP-92, 48 h, read-out: GI; outline: as §2
RXF 393 [9] = assay: Cytotoxicity against human RXF393 cells at 10^-6 M after 48 hrs by SRB assay; details: RXF 393, 48 h, read-out: GI; outline: as §3
[10] = Cytotoxicity against human EKVX cells at 10^-5 M after 48 hrs by SRB assay; details: read-out: GI; outline: as §2
LOX IMVI [11] = assay: Cytotoxicity against human LOXIMVI cells at 10^-5 M after 48 hrs by SRB assay; details: read-out: GI; outline: as §1
[12] = Cytotoxicity against human OVCAR4 cells at 10^-5 M after 48 hrs by SRB assay; details: OVCAR-4, 48 h, read-out: GI; outline: as §3
T47D [13] = assay: Cytotoxicity against human T47D cells at 10^-5 M after 48 hrs by SRB assay; details: read-out: GI
UACC-62 [14] = assay: Cytotoxicity against human UACC62 cells at 10^-6 M after 48 hrs by SRB assay; details: UACC-62, 48 h, read-out: GI
SK-MEL-28 = assay: Cytotoxicity against human SK-MEL-28 cells at 10^-5 M after 48 hrs by SRB assay; details: SK-MEL-28, 48 h, read-out: GI; outline: as §3
SK-MEL-2 = assay: Cytotoxicity against human SK-MEL-2 cells at 10^-5 M after 48 hrs by SRB assay; details: SK-MEL-2, 48 h, read-out: GI; outline: as §3
NCI-H322M = assay: Cytotoxicity against human NCI-H322M cells at 10^-5 M after 48 hrs by SRB assay; details: read-out: GI; outline: as §1
HCT-116 = assay: Cytotoxicity against human HCT116 cells at 10^-6 M after 48 hrs by SRB assay; details: HCT-116, 48 h, read-out: GI; outline: as §2
RXF 393 [15] = assay: Cytotoxicity against human RXF393 cells at 10^-5 M after 48 hrs by SRB assay; details: RXF 393, 48 h, read-out: GI; outline: as §3

Structure (SMILES)	inhibition of growth at 1 µM (LOX IMVI [1]) [%]	inhibition of growth at 1 µM (A498) [%]	inhibition of growth at 1 µM (MCF7) [%]	inhibition of growth at 10 µM (PC-3 [2]) [%]	inhibition of growth at 1 µM (PC-3 [3]) [%]	inhibition of growth at 10 µM (SW-620 [4]) [%]	inhibition of growth at 10 µM (SF-268) [%]	inhibition of growth at 10 µM (NCI-H226) [%]	inhibition of growth at 1 µM (BT-549) [%]	inhibition of growth at 1 µM (HL-60(TB)) [%]	inhibition of growth at 1 µM (T47D [5]) [%]	inhibition of growth at 1 µM (M14) [%]	inhibition of growth at 1 µM (SW-620 [6]) [%]	inhibition of growth at 10 µM (SK-OV-3) [%]	inhibition of growth at 1 µM (MOLT-4) [%]	inhibition of growth at 10 µM (UACC-62 [7]) [%]	inhibition of growth at 1 µM (NCI/ADR-RES) [%]	inhibition of growth at 1 µM [8] [%]	inhibition of growth at 1 µM (RPMI-8226) [%]	inhibition of growth at 10 µM (MDA-MB-435) [%]	further results
CCN(Cc1nc2cc(C(F)(F)F)ccc2nc1-c1ccccc1)c1ccc(OC)c(OC)c1	< 40	26	< 40	56	13	18	15	32	< 40	< 40	< 40	< 40	< 40	< 40	< 40	24	< 40	< 40	< 40	14	inhibition of growth at 1 µM (TK-10): < 40%; inhibition of growth at 10 µM (OVCAR-3): 31%; inhibition of growth at 1 µM (MDA-MB-231): < 40%; inhibition of growth at 1 µM (IGROV-1): < 40%; inhibition of growth at 1 µM (HOP-92): < 40%; inhibition of growth at 1 µM (RXF 393 [9]): 57%; inhibition of growth at 10 µM [10]: 23%; inhibition of growth at 10 µM (LOX IMVI [11]): 23%; inhibition of growth at 10 µM [12]: < 40%; inhibition of growth at 10 µM (T47D [13]): 24%; inhibition of growth at 1 µM (UACC-62 [14]): < 40%; inhibition of growth at 10 µM (SK-MEL-28): < 40%; inhibition of growth at 10 µM (SK-MEL-2): 15%; inhibition of growth at 10 µM (NCI-H322M): < 40%; inhibition of growth at 1 µM (HCT-116): 12%; inhibition of growth at 10 µM (RXF 393 [15]): 102%
C#CCN(Cc1nc2cc(C(F)(F)F)ccc2nc1-c1ccccc1)c1ccc(C)cc1	< 40	< 40	64	< 40	< 40	82	50	91	< 40	66	90	54	< 40	112	67	91	109	< 40	< 40	147	inhibition of growth at 1 µM (TK-10): < 40%; inhibition of growth at 10 µM (OVCAR-3): 125%; inhibition of growth at 1 µM (MDA-MB-231): < 40%; inhibition of growth at 1 µM (IGROV-1): < 40%; inhibition of growth at 1 µM (HOP-92): < 40%; inhibition of growth at 1 µM (RXF 393 [9]): < 40%; inhibition of growth at 10 µM [10]: < 40%; inhibition of growth at 10 µM (LOX IMVI [11]): 54%; inhibition of growth at 10 µM [12]: 63%; inhibition of growth at 10 µM (T47D [13]): 78%; inhibition of growth at 1 µM (UACC-62 [14]): < 40%; inhibition of growth at 10 µM (SK-MEL-28): 71%; inhibition of growth at 10 µM (SK-MEL-2): 72%; inhibition of growth at 10 µM (NCI-H322M): 62%; inhibition of growth at 1 µM (HCT-116): 66%; inhibition of growth at 10 µM (RXF 393 [15]): 70%
